Test [1] concerns the target T1, Estrogen receptor (Mus musculus) (UniProt O08537+P19785). As to the kind of experiment: Antiestrogenic activity in uterotrophic test in mice at 0 ug. It counts as functional. The essentials: (§1)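 Immature female NMRI mice, 20 days old (14.5 ± 1.2 g), randomly grouped 10 per group. Each received a daily sc injection for 3 days of 0.1 mL olive oil solution containing test compound, together with estrone to stimulate uterine growth. Uteri were removed 24 h after the last injection and weighed. Results are reported as % inhibition of the estrone-stimulated uterine weight gain, mean ± SD.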

Test [2] addresses T1, Estrogen receptor (Mus musculus). As to the kind of experiment: Antiestrogenic activity in uterotrophic test in mice at 100 ug. It counts as functional. The essentials: as §1
For test [3] the target is unchanged. As to the kind of experiment: Antiestrogenic activity in uterotrophic test in mice at 1000 ug. It counts as functional. The essentials:
as §1

For test [4] the target is unchanged. The experiment in a line: Antiestrogenic activity in uterotrophic test in mice at 3.3 ug. It counts as functional. The essentials:
as §1

For test [5] the target is unchanged. As to the kind of experiment: Inhibitory activity in mouse uterine weight test at 0.1 ug. It counts as functional. The gist of the method: (§2)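 Antiuterotrophic (Dorfman) assay in immature 20-day-old female NMRI mice, groups of 10. Uterine growth was stimulated with estrone (0.1 μg) and the test compound was given alongside it, sc daily for 3 days in 0.1 mL olive oil. Uteri were taken 24 h after the last dose. Uterine weight is reported as means ± SD and inhibition as % of the estrone-stimulated response.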

Test [6] shares this target. As to the kind of experiment: Inhibitory activity in mouse uterine weight test at 100 ug. The class given is functional. The gist of the method:
as §2

The target is the same in test [7]. As to the kind of experiment: Inhibitory activity in mouse uterine weight test at 1000 ug. It counts as functional. The essentials:
as §2

The test system of test [8] is Estrogen receptor (Bos taurus). As to the kind of experiment: Displacement of [3H]estradiol from calf estrogen receptor. On the technique in general: In a radioligand displacement assay an active substance lowers the binding of a labelled ligand.
For test [9], the species on record is Mus musculus. As to the kind of experiment: Vaginal cornification test in mice at 0 ug; predominant cellular component leucocytes (diestrus). It counts as functional, organism-based. The essentials: (§3)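 Female NMRI mice (~15 g) were ovariectomized; castration was confirmed at 10 days by leucocyte smears. Mice were primed with estradiol 3-benzoate 0.2 μg, and only responders showing estrus were kept. Groups of three received sc test compound in 0.1 mL olive oil daily for 3 days. Saline vaginal smears were taken 6, 24, 30, 48 and 54 h after the last dose and scored by Allen-Doisy.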

Test [10] is filed under the species Mus musculus. The experiment in a line: Vaginal cornification test in mice at 2.7 ug; predominant cellular component leucocytes (diestrus). The class given is functional, organism-based.
The species named for test [11] is Mus musculus. As to the kind of experiment: Predominant components of vaginal smear at a compound concentration of 240 ug was determined using vaginal cornification test; leucocytes (</= 50%), nucleated and cornified, nucleated cellscharacteristic of antiestrogens. The class given is functional, organism-based.
The species named for test [12] is Mus musculus. The experiment in a line: Vaginal cornification test in mice at 27 ug; predominant cellular component leucocytes (diestrus). It counts as functional, organism-based.
The species named for test [13] is Mus musculus. The experiment in a line: Vaginal cornification test in mice at 5 ug; predominant cellular component leucocytes (diestrus). It counts as functional, organism-based. The gist of the method:
as §3

The species named for test [14] is Mus musculus. The experiment in a line: Predominant components of vaginal smear at a compound concentration of 80 ug was determined using vaginal cornification test; leucocytes (</= 50%), nucleated and cornified, nucleated cellscharacteristic of antiestrogens. It counts as functional, organism-based.
The target of test [15] is T1, Estrogen receptor (Mus musculus). The experiment in a line: Antiestrogenic activity in uterotrophic test in mice at 2.7 ug. The class given is functional. The essentials:
as §1

For test [16] the target is unchanged. The experiment in a line: Antiestrogenic activity in uterotrophic test in mice at 240 ug. The class given is functional. The essentials: as §1
Test [17] shares this target. The experiment in a line: Antiestrogenic activity in uterotrophic test in mice at 27 ug. It counts as functional. The essentials: as §1
For test [18] the target is unchanged. The experiment in a line: Antiestrogenic activity in uterotrophic test in mice at 80 ug. The class given is functional. The gist of the method:
as §1

Test [19] shares this target. As to the kind of experiment: Antiestrogenic activity in uterotrophic test in mice at 5 ug. It counts as functional. The gist of the method: as §1
Test [20] has the same target. As to the kind of experiment: Estrogenic activity in uterotrophic test in mice at 0 ug. The class given is functional. The essentials: (§4)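 Uterine growth stimulation in immature female NMRI mice, 20 days old (14.5 ± 1.2 g), 10 per group. Test compound in 0.1 mL olive oil was given sc daily for 3 days. Uteri were excised 24 h after the final injection and weighed. Effect is reported as mean ± SD.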

Test [21] shares this target. As to the kind of experiment: Estrogenic activity in uterotrophic test in mice at 180 ug. The class given is functional. The gist of the method: as §4
Test [22] has the same target. The experiment in a line: Estrogenic activity in uterotrophic test in mice at 2 ug. It counts as functional. The gist of the method:
as §4

Test [23] shares this target. As to the kind of experiment: Estrogenic activity in uterotrophic test in mice at 20 ug. The class given is functional. The gist of the method:
as §4

For test [24] the target is unchanged. The experiment in a line: Estrogenic activity in uterotrophic test in mice at 533 ug. The class given is functional. The essentials: (§5)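 Immature (20-day-old) female NMRI mice, 14.5 ± 1.2 g, randomized into groups of 10. Given the test compound sc daily for 3 days in 0.1 mL olive oil. Uteri removed 24 h after the last injection; uterine weight taken as the read-out, means ± SD. Dose in μg.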

Test [25] shares this target. The experiment in a line: Estrogenic activity in uterotrophic test in mice at 60 ug. It counts as functional. The essentials: as §5
For test [26] the target is unchanged. As to the kind of experiment: Inhibitory activity in mouse uterine weight test at 2.7 ug. The class given is functional. The essentials:
as §2

Test [27] has the same target. The experiment in a line: Inhibitory activity in mouse uterine weight test at 240 ug. The class given is functional. The essentials:
as §2

Test [28] has the same target. As to the kind of experiment: Inhibitory activity in mouse uterine weight test at 27 ug. It counts as functional. The essentials:
as §2

For test [29] the target is unchanged. The experiment in a line: Inhibitory activity in mouse uterine weight test at 5 ug. The class given is functional. The gist of the method:
as §2

For test [30] the target is unchanged. As to the kind of experiment: Inhibitory activity in mouse uterine weight test at 80 ug. It counts as functional. The gist of the method: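 Immature female NMRI mice, 20 days old (14.5 ± 1.2 g), in random groups of 10. They received sc injections daily for 3 days of 0.1 mL olive oil containing test compound, with estrone 0.1 μg given to stimulate uterine growth. Uteri were removed 24 h after the last injection and weighed (mean ± SD). Result is percent inhibition of the estrone-stimulated uterine weight gain.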

For test [31], the system named is MCF7. As to the kind of experiment: Inhibition of estrogen receptor positive MCF-7 cell proliferation as percent treated/control cell number after 10 days at 10e-6 M. The class given is functional, Homo sapiens. The gist of the method:
(§6)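 MCF-7 cells were grown in McCoy's 5a medium with fetal bovine serum stripped by DCC (0.5 h, 45 °C). Compounds were dissolved in ethanol (final ≤0.5%) and diluted in complete medium. Cells were seeded at 5×10^4 cells/plate. On day 10, three replicate plates per group were counted by Coulter counter, three counts per plate. Percent T/C = test/control. In a retest, compounds were given at 10^-7 M with 17β-estradiol at 10^-7 or 10^-8 M.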

Test [32] concerns MCF7. The experiment in a line: Inhibition of estrogen receptor positive MCF-7 cell proliferation as percent treated/control cell number after 10 days at 10e-7 M. The class given is functional, Homo sapiens. The gist of the method: as §6
In test [33] the test system is MCF7. As to the kind of experiment: Inhibition of estrogen receptor positive MCF-7 cell proliferation as percent treated/control cell number after 10 days at 10e-8 M. It counts as functional, Homo sapiens. The gist of the method: as §6
The subject of test [34] is MCF7. As to the kind of experiment: Inhibition of estrogen receptor positive MCF-7 cell proliferation as cell number after 10 days at 10e-8 M. It counts as functional, Homo sapiens. The essentials:
as §6

The subject of test [35] is MCF7. As to the kind of experiment: Inhibition of estrogen receptor positive MCF-7 cell proliferation as cell number after 10 days at 10e-6 M. It counts as functional, Homo sapiens. The essentials: as §6
The test system of test [36] is MCF7. As to the kind of experiment: Inhibition of estrogen receptor positive MCF-7 cell proliferation as cell number after 10 days at 10e-7 M. It counts as functional, Homo sapiens. The gist of the method: as §6
The species named for test [37] is Mus musculus. The experiment in a line: Vaginal cornification test in mice at 0.1 ug; cornified nonnucleated cells present (estrus). It counts as functional, organism-based.

The source made the active and inactive calls. No cut-off for these calls is given here.

T1 sequence (O08537 whole entry, looked up): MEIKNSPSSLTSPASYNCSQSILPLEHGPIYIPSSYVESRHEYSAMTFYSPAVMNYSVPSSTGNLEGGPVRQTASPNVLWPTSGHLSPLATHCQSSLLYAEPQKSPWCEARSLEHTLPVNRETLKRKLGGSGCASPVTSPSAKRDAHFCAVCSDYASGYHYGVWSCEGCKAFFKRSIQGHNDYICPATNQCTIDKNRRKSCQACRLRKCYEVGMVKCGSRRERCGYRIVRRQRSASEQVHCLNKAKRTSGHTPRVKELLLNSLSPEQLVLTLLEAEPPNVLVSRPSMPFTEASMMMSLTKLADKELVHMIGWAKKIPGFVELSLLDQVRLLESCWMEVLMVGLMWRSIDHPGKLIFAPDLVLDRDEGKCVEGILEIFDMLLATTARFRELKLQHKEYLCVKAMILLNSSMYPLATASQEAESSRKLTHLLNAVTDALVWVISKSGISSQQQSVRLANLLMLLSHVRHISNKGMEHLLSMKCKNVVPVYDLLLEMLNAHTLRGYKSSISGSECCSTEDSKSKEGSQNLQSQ
T1 sequence (P19785 whole entry, looked up): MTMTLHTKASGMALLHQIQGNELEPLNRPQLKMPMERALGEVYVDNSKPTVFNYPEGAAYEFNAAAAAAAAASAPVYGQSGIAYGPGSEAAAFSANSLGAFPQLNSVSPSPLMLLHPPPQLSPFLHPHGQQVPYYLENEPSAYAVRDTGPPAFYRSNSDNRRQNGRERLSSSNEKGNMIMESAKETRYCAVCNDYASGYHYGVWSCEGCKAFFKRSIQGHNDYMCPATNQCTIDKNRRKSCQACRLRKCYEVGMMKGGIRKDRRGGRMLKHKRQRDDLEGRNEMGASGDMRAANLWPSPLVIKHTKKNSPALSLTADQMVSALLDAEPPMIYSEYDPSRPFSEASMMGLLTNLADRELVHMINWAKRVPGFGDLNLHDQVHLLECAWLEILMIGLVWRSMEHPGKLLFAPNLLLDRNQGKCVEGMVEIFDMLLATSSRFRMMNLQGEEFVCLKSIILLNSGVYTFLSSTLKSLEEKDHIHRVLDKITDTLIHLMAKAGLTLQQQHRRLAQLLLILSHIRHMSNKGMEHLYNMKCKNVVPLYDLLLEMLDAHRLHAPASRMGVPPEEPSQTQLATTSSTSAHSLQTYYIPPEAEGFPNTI

The term inhibition denotes how much of the control response was suppressed. As for `CCCCCC(c1cccc(O)c1)C(CCCCC)c1cccc(O)c1` (centres undefined), the Effect in test [1] came out at 10.5; in test [2], 34.2; in [3], 34.6; in test [4], 39.5. Further, the inhibition was 5% in [5], 15% in [6] and 14% in test [7]. In test [8], the Ka is 3.3e+06 M⁻¹.
With `CC(C)CC(c1cccc(O)c1)C(CC(C)C)c1cccc(O)c1` (centres undefined), the result in the test filed under Mus musculus [9], in the test filed under Mus musculus [10], in the test filed under Mus musculus [12] and in the test filed under Mus musculus [13] was inactive. Also, the Activity entry in the test filed under Mus musculus [11] and in the test filed under Mus musculus [14] was “Weak activity” each time. Further, the Effect in test [1] is 11.4; in test [15] it was 38.1; in [16], 31.7; in [17] it was 33.2; in test [18] it was 31.5; in [19], 34.1. The Effect in test [20] worked out at 10; in [21], 32.6; in test [22], 11.8; in test [23], 14.5; in test [24], 31.3; in [25] it was 19. In addition, the inhibition in [26] turned out to be 4%; in test [27], 27%; in test [28], 22%; in test [29], 18%; in test [30], 28%. Further, the Ka in test [8] came to 110000 M⁻¹.
As a reminder, the T/C is the result in the treated group divided by that in the control group, in per cent. On to `CC/C(=C(\c1ccccc1)c1ccc(OCCN(C)C)cc1)c1ccccc1` [TAMOXIFEN], for which the figures for the T/C in the test on MCF7 [31], in the test on MCF7 [32] and with MCF7 [33] were 75%, 79% and 87%, respectively. In addition, the Cell number with MCF7 [34] worked out at 38000; with MCF7 [35], 32900; in the test with MCF7 [36], 34600.
For the molecule `C[C@]12CC[C@@H]3c4ccc(O)cc4CC[C@H]3[C@@H]1CCC2=O`, in the test filed under Mus musculus [37], the result was Active.

For the origin of these results see ChEMBL document CHEMBL1121898, “Potential antiestrogens. Synthesis and evaluation of mammary tumor inhibiting activity of 1,2-dialkyl-1,2-bis(3'-hydroxyphenyl)ethanes” (1981).
